Only some compounds are listed: those with a hit (about 0.83% of all), similar ones and a draw of the others.
RGS8-Gao reg: human RGS8-Galphao interaction regulation. response (percent of control binding), % at 10 µM. 0.34% of 220,000 active. AID 1423. P09471. multiplexed bead flow cytometry, RGS8-Galphao binding; actives lie on both sides; in the data active means response below about 60% or above about 140%; inactive means in between;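 further: Galphao activated as the GDP aluminium fluoride complex binding bead-coupled RGS8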
Target sequence (P09471 whole entry, looked up): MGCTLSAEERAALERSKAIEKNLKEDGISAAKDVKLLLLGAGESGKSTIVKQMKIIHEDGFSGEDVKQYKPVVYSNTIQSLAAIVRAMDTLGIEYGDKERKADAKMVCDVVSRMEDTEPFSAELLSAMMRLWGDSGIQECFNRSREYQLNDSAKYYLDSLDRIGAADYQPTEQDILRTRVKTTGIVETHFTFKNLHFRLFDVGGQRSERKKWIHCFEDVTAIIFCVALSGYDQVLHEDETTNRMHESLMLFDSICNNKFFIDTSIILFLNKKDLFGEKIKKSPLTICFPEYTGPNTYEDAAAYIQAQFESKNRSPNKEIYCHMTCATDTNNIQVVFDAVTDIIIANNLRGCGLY
RGS7-Gao reg: regulators of human RGS7-Galphao interaction; P09471; Multiplexed bead flow cytometry, RGS7-Galphao binding; actives lie on both sides; binding response (% of control), % at 10 µM; 0.35% of 220,000 active; AID 1439; in the data active means binding response below about 49% or above about 150%; inconclusive means no clear call, values can overlap the other calls; inactive means in between;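 further: fluorescent Galphao held in activated GDP-AlF4 state binding bead-coupled RGS7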
ABCB1 block: blocks JC-1 efflux by human ABCB1 transporter; CCRF-Adr cells, flow cytometry; inhibition, % at 6.6 µM; 0.067% of 190,000 active; AID 1326; in the data active means inhibition above about 40%;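 further: 0% = vehicle and 100% = reference inhibitor; higher value means more JC-1 retained so stronger ABCB1 efflux block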
ABCG2 block: inhibitors of human ABCG2 transporter, ABCB1 counter-screen. Q9UNQ0. IgMXP3 cells, JC-1 efflux, flow cytometry. inhibition, % at 6.6 µM. 0.1% of 190,000 active. AID 1325;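 active means inhibition above 80%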;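 further: 0% = DMSO and 100% = nicardipine control wells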
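Test system: IgMXP3 (ABCG2) plus far-red-tagged CCRF-Adr (ABCB1) cells / Amount: 3 million cells/mL in well / Reagent: JC-1 transporter substrate / Timing: 10 min compound exposure, 25 °C / Signal: flow cytometry, 530 nm JC-1 signal / Read-out: percent efflux inhibition, scaled nicardipine 100% to DMSO 0% / Benchmarks: nicardipine as high control, DMSO as low control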
RGS4-Gao reg: human RGS4-Galphao interaction regulation. P09471. 0.33% of 220,000 active. binding response (% of control), % at 10 µM. Multiplexed bead flow cytometry, RGS4-Galphao binding; actives lie on both sides; in the data active means binding response below about 49% or above about 150%; inactive means in between;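 further: fluorescent Galphao activated with aluminum fluoride binding bead-coupled RGS4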
RGS16-Gao HTS: modulates binding between human RGS16 and Galphao; O15492+P09471; bead-based flow cytometry RGS16-Galphao binding, fluorescence; actives lie on both sides; 0.38% of 220,000 active; binding response (% of control), % at 10 µM; call rule not given here;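 further: Galphao activated by GDP with aluminum fluoride before binding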
Active calls of the source: *; u = inconclusive; x = no result shown; + = active, no number; [ ] = another dose, or the depositor's remark.

SMILES | RGS8-Gao reg | RGS7-Gao reg | ABCB1 block | ABCG2 block | RGS4-Gao reg | RGS16-Gao HTS
CSc1nsc(SCC(=O)N2CCc3ccccc32)n1 | 97 | 92 | 1 | 4 | 94 | 101
CCOC(=O)c1ccc2nc(C)c(CCC(C)=O)c(Cl)c2c1 | 11* | 19* | 0 | 0 | 19* | 8.4*
CCCC(C)C(=O)Nc1ccc(S(=O)(=O)Nc2nccc(C)n2)cc1 (stereo not given) | 103 | 105 | 0 | 0 | 102 | 101
CSC1=NSC2=NC(=O)/C(=C/c3coc4ccc(O)cc4c3=O)C(=N)N12 | 96 | 92 | + | 1 | 97 | 97
CCOc1cc(C(F)(F)F)cnc1/C(N)=N/O | 108 | u | x | x | 113 | 115
CCOc1ccc(/C=c2\sc3nc(-c4ccco4)nn3c2=O)cc1OCC | 86 | 87 | 0 | 1 | 84 | 45
Cc1cc(C)c(S(=O)(=O)Nc2cccc(S(=O)(=O)NC3=NCCC3)c2)c(C)c1 | 99 | 101 | 0 | 2 | 103 | 106
CCNc1nc(NCC)nc(ON=C(C)C)n1 | 101 | 102 | 0 | 0 | 101 | 99
COc1cc(C(=O)NNc2nc3cc4c(cc3s2)OCO4)cc(OC)c1OC | 96 | 127 | 1 | 9 | 161*[activator] | 107
COc1ccc(OC)c2c(C)cc(C)nc12 | 97 | 101 | 0 | 4 | 102 | 97
Cn1c(=O)c(NC2CCCCC2)c2c3c(cccc31)C(=O)c1ccccc1-2 | 98 | 99 | 48* | 66 | 99 | 94
CC(=O)Oc1ccc2c(c1)Oc1cc(OC(C)=O)ccc1C21OC(=O)c2ccccc21 | 165*[activator] | 628*[activator] | x | x | 581*[activator] | 888*[activator]
O=[N+]([O-])/C(C(Cl)=C(Cl)Cl)=C(/Sc1ccccc1)N1CCCCC1 | 96 | u | x | x | 94 | 98
O=C(Cc1ccccc1[N+](=O)[O-])NCc1ccc(Cl)cc1 | 101 | 176*[activator] | 0 | 0 | 213*[activator] | 105
COc1ccc(/C=C/C(=O)c2ccccc2O)cc1 | 103 | 148 | 1 | 25 | 159*[activator] | 107
Cc1ccc(NS(=O)(=O)c2cccc(C(=O)NCCc3c[nH]c4ccccc34)c2)c(C)c1 | 101 | 101 | 0 | 0 | 102 | 100
Cc1cc(-n2c(SCCC#N)nnc2-c2cccnc2)ccc1Cl | 98 | 99 | 2 | 18 | 96 | 97
c1ccc2c(C3=NNC(=NC4CC4)SC3)c[nH]c2c1 | 103 | 96 | -1 | -4 | 98 | 109
NC(=O)c1nn(-c2ccccc2)nc1NC(=O)CN1CCOCC1 | 103 | u | x | x | 107 | 97
Cc1nnc(SCC(=O)N2CCc3ccccc32)s1 | 101 | 100 | 43* | 5 | 100 | 103
CCCCN(CCCC)CCCNC(=O)c1ccc2nc(-c3ccccc3NC(C)=O)c(=O)[nH]c2c1 | 101 | 101 | 0 | 16 | 100 | 100
CC(C)C(NC(=O)c1cccs1)c1nnc(SCC(=O)Nc2nccs2)n1C (stereo not given) | 104 | 102 | 0 | 1 | 103 | 108
Cc1ccc(NC(=O)C2CCN(c3cnccn3)CC2)cc1C | 102 | 102 | 0 | 4 | 98 | 112
Cc1ccc(NC(=O)c2cc(=O)n(Cc3ccccc3)c(=O)[nH]2)cc1C | 107 | u | 1 | 17 | 102 | 105
Nc1ccc2c(c1)C(=O)C(=O)c1ccccc1-2 | 102 | 91 | 1 | 1 | 74 | 15
SMILES | RGS8-Gao reg | RGS7-Gao reg | ABCB1 block | ABCG2 block | RGS4-Gao reg | RGS16-Gao HTS
COC(=O)c1ccc(NC(=S)NC2c3ccccc3CC2O)cc1 (stereo not given) | 101 | 102 | 0 | 4 | 102 | 102
Cc1cc2cc(C)c3nnc(SCC(=O)N4CCc5ccccc54)n3c2cc1C | 12* | 14* | 0 | -1 | 22* | 1.3*
O=c1c2ccccc2nnn1COc1ccc(Cl)cc1Br | 101 | u | 1 | 5 | 100 | 102
COc1cccc(N2C(=O)C3ON(c4ccccc4)C(c4cccs4)C3C2=O)c1 (stereo not given) | 103 | 98 | 0 | 1 | 100 | 106
C=CCSC1=C(C#N)C(c2ccccc2Cl)C(C(=O)c2cccs2)C(O)(C(F)(F)F)N1 (stereo not given) | 109 | 105 | 0 | -4 | 108 | 143
CN(C)CCCNC(=O)C(=O)NCC1CCCO1 (stereo not given) | 99 | 99 | 1 | 6 | 99 | 100
